Experimental data taken from paper PMC7413308 (ARKIVOC : free online journal of organic chemistry, 2018).
Entries after “also recorded” stand apart in the source; their conditions may differ. Like-named read-outs stand apart in the source and are kept apart here.

Assays:
mice [1] = assay: Sensorimotor coordination on rotating rod after oral gavage; assay type: in vivo; conditions: oral gavage 40 mg/kg, rotating rod max 3 minutes, three time-points
[2] = system: HEK293 (kidney) cell line; assay: In vitro cytotoxicity, cell viability; assay type: cell-based; conditions: 48 h incubation, Cell-Titer Glo cell viability
[3] = In vitro microsomal stability of analogs; assay type: in vitro ADME, human
Procognitive assay = assay type: in vivo; conditions: data only preliminary
[4] = In vitro microsomal stability of analogs; assay type: in vitro ADME, mouse
[5] = cited from earlier work
[6] = cited from earlier work; remark: listed apart in the source
HEPG2 (liver) cell line = assay: In vitro cytotoxicity, cell viability; assay type: cell-based; conditions: 48 h incubation, Cell-Titer Glo cell viability
rats [7] = assay: Prepulse inhibition; assay type: in vivo; conditions: 30 mg/kg, IP, one hour before testing, PCP·HCl 1.5 mg/kg SC ten minutes prior to testing
How it was run: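 Rats received the test compound at 30 mg/kg ip one hour before testing, then PCP·HCl (1.5 mg/kg, sc) ten minutes before testing to disrupt PPI. Startle to an auditory stimulus was measured with a non-startling auditory prepulse at 5, 10 and 15 decibels. Results were expressed as mean (+SEM) percent prepulse inhibition and compared with PCP-treated controls given 0 mg/kg drug.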

mice [8] = assay: Rotarod assay, i.p. dosing; assay type: in vivo; conditions: 100 mg/kg i.p., 30 minutes prior to testing, 6 rpm, n=8
How it was run: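 Mice (n=8) were given the test compound at 100 mg/kg ip 30 minutes before being placed on a rod rotating at 6 rpm for a 1-minute trial. Any mouse that fell 3 times during the trial was scored as toxic (ataxic or sedated).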

[9] = In vitro liver microsomal stability; assay type: in vitro ADME, dog; conditions: 4 μM compound, 37 °C, 30 minutes
rats [10] = conditions: cited from earlier work
[11] = In vitro liver microsomal stability; assay type: in vitro ADME, mouse; conditions: 4 μM compound, 37 °C, 30 minutes
mice [12] = conditions: cited from earlier work
[13] = MAM model of schizophrenia; cited from earlier work
mice [14] = assay: 6 Hz electroshock seizure assay; assay type: in vivo
How it was run: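 Mice received the test compound i.p. at 100 or 150 mg/kg, depending on the compound. At various time points after dosing, a 6 Hz electroshock lasting 3 seconds was delivered through a corneal electrode. Each animal was then observed for convulsions and scored as protected or not.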

rhesus monkeys = conditions: cited from earlier work
[15] = In vitro liver microsomal stability; assay type: in vitro ADME, human; conditions: 4 μM compound, 37 °C, 30 minutes
[16] = In vitro liver microsomal stability; assay type: in vitro ADME, rat; conditions: 4 μM compound, 37 °C, 30 minutes
mice, rats and primates = conditions: cited from earlier work
[17] = poly (I:C) animal model of schizophrenia; cited from earlier work
[18] = human, liver microsomes, Microsomal stability (HLM) % remaining, after 2 hr
[19] = mouse, liver microsomes, Microsomal stability (MLM) % remaining, after 2 hr
[20] = footnote b: compound not detected after 20 minutes
[21] = footnote d: assessed at 1-hour incubation time

## C#Cc1ccc2c(c1)C(c1ccccc1F)=N[C@@H](C)c1c(-c3nc(C)no3)ncn1-2 [9a, (S)-5-(8-Ethynyl-6-(2-fluorophenyl)-4-methyl-4H-benzo[f]imidazo[1,5-a][1,4]diazepin-3-yl)-3-methyl-1,2,4-oxadiazole]
Mice [1]
  Effect on sensorimotor coordination (motor impairment, sedation/ataxia): did not exhibit motor impairments
[2]
  HEK293 LD50: 69.3 ± 2.3 µM
[3]; [18]
  remaining at 2 h: 86 ± 0.3%
Procognitive assay
  Procognitive effects in the Y-maze paradigm: procognitive effects (C+)
[4]; [19]
  remaining at 2 h: 81 ± 0.4%

## C#Cc1ccc2c(c1)C(c1ccccc1F)=N[C@@H](C)c1c(C(=O)N(C)C)ncn1-2 [8f, (S)-8-Ethynyl-6-(2-fluorophenyl)-N,N,4-trimethyl-4H-benzo[f]imidazo[1,5-a][1,4]diazepine-3-carboxamide]
Mice [1]
  Effect on sensorimotor coordination (motor impairment, sedation/ataxia): only minor impairment
[2]
  HEK293 LD50: >400 µM
[3]; human, liver microsomes
  half-life: 0.983 ± 0.0833 h
[3]; human, liver microsomes, Microsomal stability (HLM) % remaining, footnote d: assessed at 1-hour incubation time
  remaining at 1 h: 41 ± 0.9%
[5]
  Activity in antidepressant assay (forced swim test): active
[4]; mouse, liver microsomes
  half-life: 0.4 ± 0.0333 h
[4]; mouse, liver microsomes, Microsomal stability (MLM) % remaining, footnote d: assessed at 1-hour incubation time
  remaining at 1 h: 19 ± 0.9%
[6]
  Activity in procognitive assay: procognitive (A++ and C++)
HEPG2 (liver) cell line
  HEPG2 LD50: >400 µM

## C#Cc1ccc2c(c1)C(c1ccccc1F)=N[C@@H](C)c1c(C(=O)NC(C)C)ncn1-2 [8d, (S)-8-Ethynyl-6-(2-fluorophenyl)-N-isopropyl-4-methyl-4H-benzo[f]imidazo[1,5-a][1,4]diazepine-3-carboxa-mide]
Mice [1]
  Effect on sensorimotor coordination (motor impairment, sedation/ataxia): did not show any motor impairment
[2]
  HEK293 LD50: 80.2 ± 11.1 µM
[3]; after 2 hr
  Microsomal stability (HLM) % remaining: 38.0 ± 0.5%
  Microsomal stability (HLM) Half-life: 107 ± 10 min
[4]; after 2 hr
  Microsomal stability (MLM) % remaining: 75.0 ± 0.3%
HEPG2 (liver) cell line
  HEPG2 LD50: 56.9 ± 4.8 µM

## C#Cc1ccc2c(c1)C(c1ccccc1F)=N[C@H](C)c1c(C(=O)OCC)ncn1-2 [compound 1]
Rats [7]
  Reversal of PCP-induced PPI deficit: failed to reach a significant effect; also recorded: not 1 reversed the PPI deficits
Mice [8]
  Ataxia in rotarod assay: neither 1 nor 2 produced significant ataxia
[9]
  Liver microsomal stability (%-remaining) DLM: 90.3%
Rats [10]
  Anxiolytic effect: only a minimal anxiolytic effect
[11]
  Liver microsomal stability (%-remaining) MLM: 59.1%
Mice [12]; female mice
  Anxiolytic and antidepressant effects after UCMS: exhibited anxiolytic and antidepressant effects
Mice [12]; male mice
  Anxiolytic and antidepressant effects after UCMS: very weak or none at all
[13]
  Effect on amphetamine-induced hyperactivity of the dopamine system: successfully alleviate the hyperactivity of the dopamine system induced by amphetamine
Mice [14]; i.p. 150 mg/kg, various time points, 150 mg/kg
  Protection from 6 Hz electroshock-induced seizures: not effective at any time; also recorded: not able to protect mice from electroshock-induced seizures
Rhesus monkeys
  Anxiolytic effect: only a minimal anxiolytic effect
[15]
  Liver microsomal stability (%-remaining) HLM: 100%
[15]; listed as SH-053-2'F-R-CH3 (1)
  Liver microsomal stability (%-remaining) HLM: 100.0%
[16]
  Liver microsomal stability (%-remaining) RLM: 5.4%

## C#Cc1ccc2c(c1)C(c1ccccc1F)=N[C@@H](C)c1c(C(=O)NC(C)(C)C)ncn1-2 [8e, (S)-N-(tert-Butyl)-8-ethynyl-6-(2-fluorophenyl)-4-methyl-4H-benzo[f]imidazo[1,5-a][1,4]diazepine-3-carbox-amide]
Mice [1]
  Effect on sensorimotor coordination (motor impairment, sedation/ataxia): did not show any motor impairment
[2]
  HEK293 LD50: 33.6 ± 3.0 µM
[3]; after 2 hr
  Microsomal stability (HLM) % remaining: 63.0 ± 0.3%
  Microsomal stability (HLM) Half-life: 205 ± 14 min
[4]; after 2 hr
  Microsomal stability (MLM) % remaining: 52.0 ± 0.3%
  Microsomal stability (MLM) Half-life: 142 ± 9 min
HEPG2 (liver) cell line
  HEPG2 LD50: 43.4 ± 4.0 µM

## C#Cc1ccc2c(c1)C(c1ccccc1F)=N[C@@H](C)c1c(C(=O)OCC)ncn1-2 [compound 2]
Rats [7]
  Reversal of PCP-induced PPI deficit: reversed PCP-induced prepulse inhibition (PPI) of acoustic startle; also recorded: significantly reversed the PPI deficit; also recorded: reversed the PPI deficits induced by PCP
mice, rats and primates
  Toxicity in pharmacological assays: not toxic
[2]
  HEK293 LD50: 28.0 ± 4.1 µM
[3]; [20]
  Microsomal stability (HLM) % remaining: < 5.0^b %
  Microsomal stability (HLM) Half-life: < 5^b min
Mice [8]
  Ataxia in rotarod assay: neither 1 nor 2 produced significant ataxia
[17]
  Effect on amphetamine-induced hyperactivity: successfully mitigated the amphetamine-induced hyperactivity
[9]
  Liver microsomal stability (%-remaining) DLM: 90.7%
Rats [10]
  Anxiolytic effect: exerted anxiolytic effects
[11]
  Liver microsomal stability (%-remaining) MLM: 66.5%
[4]; [21]
  Microsomal stability (MLM) % remaining: 78.0 ± 0.2^d %
  Microsomal stability (MLM) Half-life: 155 ± 9^d min
Mice [14]; i.p. 100 mg/kg, time points 1/4, 1/2, 1, 2, and 4 hours, 100 mg/kg
  Protection from 6 Hz electroshock-induced seizures: able to protect some subjects
Rhesus monkeys
  Anxiolytic effect: exerted anxiolytic effects
[15]
  Liver microsomal stability (%-remaining) HLM: 3%
[15]; listed as SH-053-2'F-S-CH3 (2)
  Liver microsomal stability (%-remaining) HLM: 2.3%
HEPG2 (liver) cell line
  HEPG2 LD50: 73.5 ± 14.4 µM
[16]
  Liver microsomal stability (%-remaining) RLM: 6.0%

## C#Cc1ccc2c(c1)C(c1ccccc1F)=N[C@@H](C)c1c(-c3nc(C(C)C)no3)ncn1-2 [9c, (S)-5-(8-Ethynyl-6-(2-fluorophenyl)-4-methyl-4H-benzo[f]imidazo[1,5-a][1,4]diazepin-3-yl)-3-isopropyl-1,2,4-oxadiazole]
Mice [1]
  Effect on sensorimotor coordination (motor impairment, sedation/ataxia): exhibited no sensorimotor impairment
[2]
  HEK293 LD50: 32.5 ± 7.6 µM
[3]; human, liver microsomes
  half-life: 43.1 ± 32 h
[3]; [18]
  remaining at 2 h: 91 ± 0.3%
[4]; mouse, liver microsomes
  half-life: 8.33 ± 1.82 h
[4]; [19]
  remaining at 2 h: 79 ± 0.5%
HEPG2 (liver) cell line
  HEPG2 LD50: 21.7 ± 1.8 µM
